Test results from ChEMBL document CHEMBL1759881, “Synthesis and anti-inflammatory activity of ent-kaurene derivatives” (Eur J Med Chem, 2011).

Assays:
[1] = test system: RAW264.7; assay: Antiinflammatory activity in mouse RAW264.7 cells assessed as inhibition of LPS-induced nitric oxide release pretreated for 15 mins before LPS challenge measured after 24 hrs by Griess method; type: functional, cell-based
Method in brief: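 RAW 264.7 cells pre-incubated 15 min with compound (1–25 range in the table; 1, 5, 10, 25, 50 for dose-response) or DMSO vehicle, then LPS 250 ng/ml for 24 h. Nitrite in supernatant measured by Griess reagent, absorbance at 548 nm against NaNO2 standard. IC50 is the concentration giving 50% inhibition of NO release. Means ± SD of three independent experiments in triplicate.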

[2] = Cytotoxicity against LPS-stimulated mouse RAW264.7 cells assessed as cell viability at 1 to 25 uM pretreated for 15 mins before LPS challenge measured after 24 hrs by MTT assay; type: cell-based; conditions: LPS-stimulated RAW264.7 cells, read-out: Activity
Method in brief: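 RAW 264.7 cells plated at 10⁵ cells/well, treated with compound at 1–25 in the presence of LPS 250 ng/ml for 24 h. MTT then added for 4 h at 37 °C, formazan extracted in DMSO, absorbance read at 540 nm. Viability expressed relative to untreated controls. Triplicate wells, at least three independent experiments.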

IC50 [1] [µM] | SMILES | viability at 24 h, up to 25 µM [2] [%] | inhibition [1]
> 25 | C=C1[C@H]2CC3=C([C@H](C2)[C@@H]1O)[C@]1(C)CCC[C@@](C)(C(=O)OC)[C@H]1CC3 | 30 | –
> 25 | C=C1[C@@H]2CC=C3[C@@](CC[C@@H]4[C@](C)(C(=O)OC)CCC[C@@]34C)(C2)[C@H]1OC(C)=O | 50 | –
25 | C=C1C[C@@]23CC[C@H]4[C@@](C)(CCC[C@@]4(C)C(=O)OC)[C@@H]2CC[C@@H]1C3 [KAURENOIC ACID METHYL ESTER] | 90 | –
25 | COC(=O)[C@]1(C)CCC[C@@]2(C)[C@@H]3CC[C@@H]4C[C@@]3(CC[C@@H]21)C[C@]4(C)O | 52 | –
> 25 | C=C1C[C@@]23CC[C@H]4[C@@](C)(CCC[C@@]4(C)C(=O)OC[Si](C)(C)C)[C@@H]2CC[C@@H]1C3 | 95 | –
5 | COC(=O)[C@]1(C)CCC[C@@]2(C)[C@@H]3CC[C@@H]4C[C@]3(C=C4C=O)CC[C@@H]21 | 76 | –
> 25 | COC(=O)[C@]1(C)CCC[C@@]2(C)[C@@H]3CC[C@@H]4C[C@@]3(CC[C@@H]21)C[C@H]4C=O | 90 | –
> 25 | C=C1C[C@@]23CC[C@@H]4[C@](C)(CO)CCC[C@@]4(C)C2=CC[C@@H]1C3 | 50 | –
5 | C[C@@]12CCC[C@@](C)(C(=O)OC[Si](C)(C)C)[C@H]1CC[C@]13CC(=O)O[C@H](CC[C@H]12)C3 | 95 | Dose-dependent effect
5 | C=C1[C@@H]2CC[C@H]3[C@]4(C)CCC[C@@](C)(C(=O)OC)[C@H]4CC[C@]3(C2)[C@H]1O | 97 | Dose-dependent effect
> 25 | COC(=O)[C@]1(C)CCC[C@@]2(C)[C@@H]3CC[C@@H]4C[C@@]3(CC[C@@H]21)C(=O)[C@@]41CCN=N1 | 48 | –
17 | COC(=O)[C@]1(C)CCC[C@@]2(C)[C@@H]3CC[C@@H]4C[C@@]3(CC[C@@H]21)C[C@@]41COS(=O)O1 (some centres undefined) | 95 | –
5 | C=C1C[C@@]23CC[C@@H]4[C@](C)(C(=O)OC)CCC[C@@]4(C)C2=CC[C@@H]1C3 [GRANDIFLORENIC ACID METHYL ESTER] | 100 | Dose-dependent effect
> 25 | C[C@@]1(CO)CCC[C@]2(C)[C@@H]1CC[C@@]13C[C@@H](CC[C@H]12)[C@@](C)(O)C3 | 95 | –
> 25 | C=C1[C@@H]2CC[C@H]3[C@]4(C)CCC[C@@](C)(C(=O)O)[C@H]4CC[C@]3(C2)[C@H]1O | 100 | –
25 | COC(=O)[C@]1(C)CCC[C@@]2(C)C3=CC[C@@H]4C[C@]3(C=C4C=O)CC[C@H]12 | 18 | –
> 25 | COC(=O)[C@]1(C)CCC[C@@]2(C)C3=CC[C@@H]4C[C@@]3(CC[C@H]12)C[C@]4(O)CO | 35 | –
> 25 | COC(=O)[C@]1(C)CCC[C@@]2(C)[C@@H]3CC[C@@H]4C[C@@]3(CC[C@@H]21)[C@@H](OC(C)=O)C4=O | 99 | –
> 25 | C=C1[C@@H]2CC[C@H]3[C@]4(C)CCC[C@@](C)(C(=O)OC)[C@H]4CC[C@]3(C2)[C@H]1OC(C)=O | 40 | –

IC50 [1] [µM] | SMILES | viability at 24 h, up to 25 µM [2] [%] | inhibition [1]
> 25 | COC(=O)[C@]1(C)CCCC2(C)[C@@H]3CC[C@@H]4C[C@@]3(CC[C@@H]21)C[C@]41CO1 (some centres undefined) | 90 | –
> 25 | COC(=O)[C@]1(C)CCCC2(C)[C@@H]3CC[C@@H]4C[C@@]3(CC[C@@H]21)C[C@@]41CO1 (some centres undefined) | 66 | –
14 | COC(=O)[C@]1(C)CCC[C@@]2(C)[C@@H]3CC[C@@H]4C[C@@]3(CC[C@@H]21)[C@H]1O[C@@]41C | 95 | –
> 25 | COC(=O)[C@]1(C)CCC[C@]2(C)[C@@H]1CC[C@@]13C[C@@H](C[C@@H]4O[C@@]412)[C@]1(CO1)C3 | 99 | –
> 25 | COC(=O)[C@]1(C)CCC[C@@]2(C)[C@@H]3CC[C@@H]4C[C@@]3(CC[C@@H]21)[C@@H](O)C4=O | 95 | –
> 25 | C=C1C[C@@]23CC[C@@H]4[C@](C)(C(=O)OCc5ccccc5)CCC[C@@]4(C)C2=CC[C@@H]1C3 [GRANDIFLORENIC ACID BENZYL ESTER] | 23 | –
15 | C=C1C[C@@]23CC[C@@H]4C(C)(C(=O)O)CCC[C@@]4(C)C2=CC[C@@H]1C3 (some centres undefined) | 90 | –
5 | COC(=O)[C@]1(C)CCC[C@@]2(C)[C@@H]3CC[C@@H]4C[C@@]3(CC[C@@H]21)C[C@@]4(O)CO | 69 | –
> 25 | COC(=O)[C@]1(C)CCC[C@@]2(C)[C@@H]3CC[C@@H]4C[C@@]3(CC[C@@H]21)C[C@H]4/C=N/O | 25 | –
> 25 | C=C1C[C@@]23CC[C@H]4[C@@](C)(CCC[C@@]4(C)C(=O)OCc4ccccc4)[C@@H]2CC[C@@H]1C3 [KAURENOIC ACID BENZYL ESTER] | 46 | –
> 25 | C=C1[C@@H]2CC[C@H]3[C@]4(C)CCC[C@@](C)(C(=O)Nc5ccccc5)[C@H]4CC[C@]3(C2)[C@H]1OC(C)=O | 85 | –
4 | C=C1C(=O)[C@@]23CC[C@H]4[C@@](C)(CCC[C@@]4(C)C(=O)OC)[C@@H]2CC[C@@H]1C3 | 32 | –
> 25 | COC(=O)[C@]1(C)CCC[C@@]2(C)[C@@H]3CC[C@@H]4C[C@]3(C=C4/C=N/O)CC[C@@H]21 | 99 | –
10 | C=C1C(=O)[C@@]23CC[C@@H]4[C@](C)(C(=O)OC)CCC[C@@]4(C)C2=CC[C@@H]1C3 | 50 | –
> 25 | COC(=O)[C@]1(C)CCC[C@@]2(C)[C@@H]3CC[C@@H]4C[C@@]3(CC[C@@H]21)C[C@H]4C [DIHYDRO KAURENOIC ACID METHYL ESTER] | 72 | –
> 25 | COC(=O)[C@]1(C)CCC[C@@]2(C)[C@@H]3CC[C@@H]4C[C@@]3(CC[C@@H]21)C(=O)OC4=O | 95 | –
10 | COC(=O)[C@]1(C)CCC[C@@]2(C)C3=CC[C@@H]4C[C@@]3(CC[C@H]12)C[C@]4(O)COC(=O)c1ccco1 | 99 | –
> 25 | C[C@@]12CCC[C@@](C)(C(=O)OCc3ccccc3)[C@H]1CC[C@]13CC(=O)O[C@H](CC[C@H]12)C3 | 50 | –
> 25 | COC(=O)[C@]1(C)CCC[C@@]2(C)[C@@H]3CC[C@@H]4C[C@]3(C=C4C)CC[C@@H]21 | 100 | –
